Laboratory results: ChEMBL document CHEMBL3616378 (J Med Chem, 2015)
pEC50, pIC50, pKi: −log10 of the molar value.

Key:
[1] = target: T1, Metabotropic glutamate receptor 2 (Homo sapiens, UniProt Q14416); experiment: Agonist activity at wild type human recombinant mGlu2 receptor expressed in AV12 cells assessed as stimulation of Ca2+ mobilization after 1 hr by FLIPR assay; format: functional, cell-based
[2] = target: Metabotropic glutamate receptor 2 (Homo sapiens, UniProt Q14416, L300Q); experiment: Agonist activity at human recombinant mGlu2 receptor L300Q mutant expressed in AV12 cells assessed as stimulation of Ca2+ mobilization after 1 hr by FLIPR assay; format: functional, cell-based
Chain of Metabotropic glutamate receptor 2 (Homo sapiens, UniProt Q14416, L300Q) (Q14416 19-872 L300Q limits assumed): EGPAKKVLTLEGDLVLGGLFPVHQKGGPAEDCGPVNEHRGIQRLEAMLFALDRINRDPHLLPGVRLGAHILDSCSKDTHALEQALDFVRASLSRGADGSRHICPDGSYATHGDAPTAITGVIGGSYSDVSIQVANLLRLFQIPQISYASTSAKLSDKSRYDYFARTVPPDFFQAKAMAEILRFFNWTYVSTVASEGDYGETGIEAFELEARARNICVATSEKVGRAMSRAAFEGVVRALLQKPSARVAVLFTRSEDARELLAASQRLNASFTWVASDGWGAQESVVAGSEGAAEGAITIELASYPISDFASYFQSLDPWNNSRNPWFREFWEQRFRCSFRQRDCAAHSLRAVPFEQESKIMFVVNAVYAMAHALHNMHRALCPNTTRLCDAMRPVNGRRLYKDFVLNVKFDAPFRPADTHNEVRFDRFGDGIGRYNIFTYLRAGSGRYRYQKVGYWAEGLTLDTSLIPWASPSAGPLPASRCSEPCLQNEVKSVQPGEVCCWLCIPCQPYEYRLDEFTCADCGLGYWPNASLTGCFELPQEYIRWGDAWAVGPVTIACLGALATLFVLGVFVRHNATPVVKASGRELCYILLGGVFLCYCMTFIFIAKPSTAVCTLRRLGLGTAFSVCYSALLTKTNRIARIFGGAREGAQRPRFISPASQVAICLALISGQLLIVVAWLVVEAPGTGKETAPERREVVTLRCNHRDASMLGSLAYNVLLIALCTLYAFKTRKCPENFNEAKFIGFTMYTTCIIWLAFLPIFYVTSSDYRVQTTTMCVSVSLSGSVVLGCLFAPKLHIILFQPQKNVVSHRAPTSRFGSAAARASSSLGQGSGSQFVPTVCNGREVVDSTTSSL

[3] = target: Metabotropic glutamate receptor 3 (Homo sapiens, UniProt Q14832, Q306L); experiment: Agonist activity at human recombinant mGlu3 receptor Q306L mutant expressed in AV12 cells assessed as stimulation of Ca2+ mobilization after 1 hr by FLIPR assay; format: functional, cell-based
Chain of Metabotropic glutamate receptor 3 (Homo sapiens, UniProt Q14832, Q306L) (Q14832 23-879 Q306L limits assumed): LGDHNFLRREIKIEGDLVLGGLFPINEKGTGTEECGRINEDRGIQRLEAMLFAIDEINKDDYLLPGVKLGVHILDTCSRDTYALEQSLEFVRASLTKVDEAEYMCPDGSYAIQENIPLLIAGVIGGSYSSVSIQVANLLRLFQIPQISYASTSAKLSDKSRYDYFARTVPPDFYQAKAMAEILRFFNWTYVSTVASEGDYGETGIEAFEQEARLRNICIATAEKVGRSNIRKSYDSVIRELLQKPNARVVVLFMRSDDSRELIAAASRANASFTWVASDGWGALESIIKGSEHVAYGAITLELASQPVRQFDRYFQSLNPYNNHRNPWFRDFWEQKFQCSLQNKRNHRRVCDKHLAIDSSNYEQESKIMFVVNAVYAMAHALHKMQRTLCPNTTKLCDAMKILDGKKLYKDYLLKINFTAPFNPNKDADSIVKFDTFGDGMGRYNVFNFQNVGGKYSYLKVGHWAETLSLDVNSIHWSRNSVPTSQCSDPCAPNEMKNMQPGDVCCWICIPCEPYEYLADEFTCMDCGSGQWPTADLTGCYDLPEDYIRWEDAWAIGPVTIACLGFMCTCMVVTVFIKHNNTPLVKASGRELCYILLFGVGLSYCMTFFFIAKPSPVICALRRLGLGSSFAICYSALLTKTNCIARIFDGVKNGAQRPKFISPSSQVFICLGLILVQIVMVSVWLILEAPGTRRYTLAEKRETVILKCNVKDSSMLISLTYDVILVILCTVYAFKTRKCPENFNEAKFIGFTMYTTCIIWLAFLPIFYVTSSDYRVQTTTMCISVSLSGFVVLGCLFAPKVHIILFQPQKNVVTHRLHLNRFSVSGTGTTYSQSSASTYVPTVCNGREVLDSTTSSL

[4] = target: Metabotropic glutamate receptor 3 (Homo sapiens, UniProt Q14832, D279E/Q306L); experiment: Agonist activity at human recombinant mGlu3 receptor D279E and Q306L mutant expressed in AV12 cells assessed as stimulation of Ca2+ mobilization after 1 hr by FLIPR assay; format: functional, cell-based
Chain of Metabotropic glutamate receptor 3 (Homo sapiens, UniProt Q14832, D279E/Q306L) (Q14832 23-879 D279E/Q306L limits assumed): as the sequence (Q14832 23-879 Q306L limits assumed) above, with D257E counted along it

[5] = Aqueous solubility of the compound at pH 7.4; format: physicochemical
[6] = Solubility of the compound in DMSO at 20 uM; format: physicochemical
[7] = Metabolic stability of the compound in dog hepatocytes assessed as loss of compound at 2 uM; format: ADME, cell-based, Canis lupus familiaris, Hepatocyte; conditions: read-out: Drug degradation
Summary of the method: (§1)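 Hepatocytes from mouse, rat, dog and human; compound tested at 2 µM; percent loss of parent compound measured.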

[8] = Metabolic stability of the compound in human hepatocytes assessed as loss of compound at 2 uM; format: ADME, cell-based, Hepatocyte; conditions: read-out: Drug degradation; summary of the method: as §1
[9] = target: CYP3A4 (Homo sapiens, UniProt P08684); experiment: Inhibition of human CYP3A4 at 10 uM; format: ADME
Chain of CYP3A4 (P08684 whole entry, canonical isoform): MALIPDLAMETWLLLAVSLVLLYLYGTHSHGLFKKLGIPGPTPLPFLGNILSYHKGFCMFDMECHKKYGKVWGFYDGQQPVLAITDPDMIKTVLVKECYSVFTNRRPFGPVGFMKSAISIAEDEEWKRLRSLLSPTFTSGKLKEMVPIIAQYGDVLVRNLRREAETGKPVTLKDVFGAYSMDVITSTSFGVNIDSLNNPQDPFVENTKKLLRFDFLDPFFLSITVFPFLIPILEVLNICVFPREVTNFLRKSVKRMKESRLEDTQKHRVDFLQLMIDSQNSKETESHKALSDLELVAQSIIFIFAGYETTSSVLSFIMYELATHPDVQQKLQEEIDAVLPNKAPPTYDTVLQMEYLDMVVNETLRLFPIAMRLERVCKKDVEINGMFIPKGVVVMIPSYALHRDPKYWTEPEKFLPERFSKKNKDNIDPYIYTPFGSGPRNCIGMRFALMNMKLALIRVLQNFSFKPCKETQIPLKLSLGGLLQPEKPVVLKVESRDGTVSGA
Summary of the method: (§2)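 Inhibition of human CYP isoforms was measured with the compound tested at 10 µM.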

[10] = target: CYP2D6 (Homo sapiens, UniProt P10635); experiment: Inhibition of human CYP2D6 at 10 uM; format: ADME; summary of the method: as §2
Chain of CYP2D6 (P10635 whole entry): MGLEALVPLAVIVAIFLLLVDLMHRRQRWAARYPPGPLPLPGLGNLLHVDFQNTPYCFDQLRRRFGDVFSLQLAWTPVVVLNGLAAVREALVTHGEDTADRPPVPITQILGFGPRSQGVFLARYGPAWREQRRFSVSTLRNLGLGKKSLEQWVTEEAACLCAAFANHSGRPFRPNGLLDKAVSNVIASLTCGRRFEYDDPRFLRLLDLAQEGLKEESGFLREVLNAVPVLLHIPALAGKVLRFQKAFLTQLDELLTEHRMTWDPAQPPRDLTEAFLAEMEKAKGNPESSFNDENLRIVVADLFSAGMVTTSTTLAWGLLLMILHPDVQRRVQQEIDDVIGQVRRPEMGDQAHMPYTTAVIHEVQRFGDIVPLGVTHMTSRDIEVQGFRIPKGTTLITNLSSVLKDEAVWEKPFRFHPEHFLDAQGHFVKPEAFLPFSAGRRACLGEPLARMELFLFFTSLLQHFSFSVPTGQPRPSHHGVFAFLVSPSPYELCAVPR

[11] = Fraction unbound in rat plasma; format: ADME, cell-free
[12] = Fraction unbound in human plasma; format: ADME, cell-free
[13] = Cmax in Sprague-Dawley rat at 1 mg/kg, iv; format: ADME, organism-based; set-up: dose 1 mg/kg, route intravenous; conditions: in vivo
Summary of the method: (§3)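 Fasted male Sprague–Dawley rats (~250 g) received a single dose of compound dissolved in water and adjusted to pH 7–7.5 with NaOH, given iv, by oral gavage or ip. Serial blood samples (11–12 per rat) were drawn from a jugular vein catheter into EDTA and kept frozen. Plasma was mixed with methanol:water (1:1) containing an analogue internal standard for analysis. Mean plasma parameters are reported.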

[14] = Clearance in Sprague-Dawley rat at 1 mg/kg, iv; format: ADME, organism-based; conditions: in vivo; summary of the method: as §3
[15] = Volume of distribution at steady state in Sprague-Dawley rat at 1 mg/kg, iv; format: ADME, organism-based; conditions: in vivo, read-out: Vdss
Summary of the method: (§4)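 Compound dissolved in water, pH adjusted to 7–7.5 with NaOH; single dose to fasted male Sprague–Dawley rats (~250 g) by oral gavage, intravenous or intraperitoneal route. Serial blood (11–12 samples per rat) from jugular vein catheter into EDTA tubes, centrifuged, frozen; 25 µL plasma mixed with methanol:water (1:1) containing analogue internal standard.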

[16] = Half life in Sprague-Dawley rat at 1 mg/kg, iv; format: ADME, organism-based; conditions: in vivo; summary of the method: as §3
[17] = Tmax in Sprague-Dawley rat at 1 mg/kg, ip; format: ADME, organism-based; conditions: in vivo; summary of the method: as §4
[18] = Half life in Sprague-Dawley rat at 1 mg/kg, ip; format: ADME, organism-based; conditions: in vivo; summary of the method: as §3
[19] = Bioavailability in Sprague-Dawley rat at 1 mg/kg, ip; format: ADME, organism-based; conditions: in vivo; summary of the method: as §3
[20] = Cmax in Sprague-Dawley rat at 3 mg/kg, ip; format: ADME, organism-based; set-up: dose 3 mg/kg, route intraperitoneal; conditions: in vivo; summary of the method: as §3
[21] = Tmax in Sprague-Dawley rat at 3 mg/kg, ip; format: ADME, organism-based; conditions: in vivo; summary of the method: as §4
[22] = AUC (0 to 24 hrs) in Sprague-Dawley rat at 10 mg/kg, ip; format: ADME, organism-based; set-up: dose 10 mg/kg, time < 24 hr, route intraperitoneal; conditions: in vivo; summary of the method: as §3
[23] = Cmax in Sprague-Dawley rat at 10 mg/kg, ip; format: ADME, organism-based; set-up: dose 10 mg/kg, route intraperitoneal; conditions: in vivo; summary of the method: as §3
[24] = Tmax in Sprague-Dawley rat at 10 mg/kg, ip; format: ADME, organism-based; conditions: in vivo; summary of the method: as §4
[25] = Plasma concentration in Sprague-Dawley rat at 3 mg/kg, ip after 0.5 hrs; format: ADME, organism-based
Summary of the method: (§5)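 Separate experiment: single ip doses of 1, 3 and 10 mg/kg to rats, compound in water adjusted to pH 7–7.5 with NaOH; plasma (with csf) sampled at 0.5, 1 and 4 h; mean plasma concentrations ± SEM reported.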

[26] = target: T1, Metabotropic glutamate receptor 2; experiment: Displacement of [3H]-459477 from human recombinant mGlu2 receptor expressed in AV12 cells after 90 mins by liquid scintillation counting; format: cell-based
[27] = target: T2, Metabotropic glutamate receptor 3 (Homo sapiens, UniProt Q14832); experiment: Displacement of [3H]-459477 from human recombinant mGlu3 receptor expressed in AV12 cells after 90 mins by liquid scintillation counting; format: cell-based
T2 sequence (Q14832 whole entry): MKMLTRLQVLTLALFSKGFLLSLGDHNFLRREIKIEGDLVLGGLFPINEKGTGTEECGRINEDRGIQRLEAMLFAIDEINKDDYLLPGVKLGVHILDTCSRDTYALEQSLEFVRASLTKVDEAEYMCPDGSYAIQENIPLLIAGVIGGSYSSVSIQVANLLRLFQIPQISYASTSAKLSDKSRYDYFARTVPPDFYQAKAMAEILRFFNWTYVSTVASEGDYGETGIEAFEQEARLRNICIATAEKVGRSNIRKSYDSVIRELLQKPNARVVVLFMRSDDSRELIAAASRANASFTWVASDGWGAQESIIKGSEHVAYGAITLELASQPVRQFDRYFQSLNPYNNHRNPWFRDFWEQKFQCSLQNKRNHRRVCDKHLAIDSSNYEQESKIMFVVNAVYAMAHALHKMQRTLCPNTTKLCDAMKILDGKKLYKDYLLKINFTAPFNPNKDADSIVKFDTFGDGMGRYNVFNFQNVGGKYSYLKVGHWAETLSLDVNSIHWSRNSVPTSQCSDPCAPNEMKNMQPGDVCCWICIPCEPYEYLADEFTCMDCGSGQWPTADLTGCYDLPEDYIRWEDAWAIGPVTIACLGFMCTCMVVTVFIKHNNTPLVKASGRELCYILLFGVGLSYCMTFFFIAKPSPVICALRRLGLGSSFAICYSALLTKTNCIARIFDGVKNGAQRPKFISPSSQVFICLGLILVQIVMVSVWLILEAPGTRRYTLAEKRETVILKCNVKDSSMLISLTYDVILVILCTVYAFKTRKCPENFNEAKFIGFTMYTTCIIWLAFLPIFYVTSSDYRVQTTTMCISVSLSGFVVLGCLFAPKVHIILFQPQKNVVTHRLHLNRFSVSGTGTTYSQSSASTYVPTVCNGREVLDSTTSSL

[28] = Plasma concentration in Sprague-Dawley rat at 3 mg/kg, ip after 4 hrs; format: ADME, organism-based; summary of the method: as §5
[29] = Plasma concentration in Sprague-Dawley rat at 10 mg/kg, ip after 4 hrs; format: ADME, organism-based; summary of the method: as §5
[30] = Drug level in Sprague-Dawley rat cerebrospinal fluid at 1 mg/kg, ip after 0.5 hrs; format: ADME, organism-based; conditions: read-out: Drug uptake
Summary of the method: (§6)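 Male Sprague–Dawley rats received single ip doses of 1, 3 or 10 mg/kg. Cerebrospinal fluid and plasma levels were determined at 0.5, 1 and 4 h. Mean csf concentration (nM ± SEM) is reported.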

[31] = Drug level in Sprague-Dawley rat cerebrospinal fluid at 3 mg/kg, ip after 0.5 hrs; format: ADME, organism-based; conditions: read-out: Drug uptake; summary of the method: as §6
[32] = target: T2, Metabotropic glutamate receptor 3; experiment: Antagonist activity at human recombinant mGlu3 receptor expressed in AV12 cells assessed as reversal of DCG-4-inhibited, forskolin-stimulated cAMP production after 1 hr by fluorescence assay; format: functional, cell-based
[33] = target: Metabotropic glutamate receptor 4 (Homo sapiens, UniProt Q14833); experiment: Agonist activity at human recombinant mGlu4 receptor expressed in AV12 cells assessed as stimulation of Ca2+ mobilization after 1 hr by FLIPR assay; format: functional, cell-based
[34] = target: Metabotropic glutamate receptor 8 (Homo sapiens, UniProt O00222); experiment: Agonist activity at human recombinant mGlu8 receptor expressed in AV12 cells assessed as stimulation of Ca2+ mobilization after 1.5 hrs by FLIPR assay; format: functional, cell-based
[35] = Drug level in Sprague-Dawley rat cerebrospinal fluid at 10 mg/kg, ip after 0.5 hrs; format: ADME, organism-based; conditions: read-out: Drug uptake; summary of the method: as §6
[36] = Drug level in Sprague-Dawley rat cerebrospinal fluid at 10 mg/kg, ip after 1 hr; format: ADME, organism-based; conditions: read-out: Drug uptake; summary of the method: as §6
[37] = tested on: Rattus norvegicus; experiment: Antipsychosis activity in ip dosed Sprague-Dawley rat assessed as reduction of […] in horizontal ambulations administered 30 mins before PCP challenge measured after 60 mins; format: functional
[38] = tested on: Rattus norvegicus; experiment: Toxicity in Sprague-Dawley rat assessed as impairment of neuromuscular coordination at 10 mg/kg, ip after 1 hr by rotarod test; format: organism-based; conditions: in vivo
[39] = species on record: Rattus norvegicus; experiment: Toxicity in Sprague-Dawley rat assessed as impairment of neuromuscular coordination at 300 nM of cerebrospinal fluid concentration by rotarod test; format: organism-based; conditions: in vivo, 0.3 µM
[40] = target: T1, Metabotropic glutamate receptor 2; experiment: Agonist activity at human recombinant mGlu2 receptor expressed in AV12 cells assessed as inhibition of forskolin-stimulated cAMP production after 20 min by fluorescence assay

T1 sequence (Q14416 whole entry): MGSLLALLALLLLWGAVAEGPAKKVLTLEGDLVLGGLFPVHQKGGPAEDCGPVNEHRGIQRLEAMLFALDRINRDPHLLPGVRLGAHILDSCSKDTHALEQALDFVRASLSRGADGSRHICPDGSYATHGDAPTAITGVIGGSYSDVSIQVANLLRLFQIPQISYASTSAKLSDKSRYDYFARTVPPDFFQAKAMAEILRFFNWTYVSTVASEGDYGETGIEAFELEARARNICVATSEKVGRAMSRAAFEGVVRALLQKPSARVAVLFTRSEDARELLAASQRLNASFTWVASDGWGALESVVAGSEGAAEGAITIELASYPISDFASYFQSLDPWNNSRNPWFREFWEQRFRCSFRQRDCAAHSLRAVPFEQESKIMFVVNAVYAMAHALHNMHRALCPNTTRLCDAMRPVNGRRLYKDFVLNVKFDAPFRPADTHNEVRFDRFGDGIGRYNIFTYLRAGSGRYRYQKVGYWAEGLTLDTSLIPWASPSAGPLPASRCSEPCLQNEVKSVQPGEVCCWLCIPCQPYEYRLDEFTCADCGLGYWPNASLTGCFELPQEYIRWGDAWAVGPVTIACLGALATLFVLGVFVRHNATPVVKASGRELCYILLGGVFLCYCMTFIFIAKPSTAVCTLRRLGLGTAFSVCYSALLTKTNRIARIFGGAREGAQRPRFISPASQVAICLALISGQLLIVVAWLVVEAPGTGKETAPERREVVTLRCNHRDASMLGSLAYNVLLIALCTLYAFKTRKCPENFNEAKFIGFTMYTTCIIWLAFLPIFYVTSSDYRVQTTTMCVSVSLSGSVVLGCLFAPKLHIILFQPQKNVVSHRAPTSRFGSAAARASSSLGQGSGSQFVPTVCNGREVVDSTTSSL

Compound `N[C@@]1(C(=O)O)C[C@@H](Sc2nc[nH]n2)[C@H]2[C@H](C(=O)O)[C@H]21` has a pEC50 [1] of 7.70, a pEC50 [2] of 7.66 and a pEC50 [3] of 5.55. For the same compound, the pEC50 [4] was 5.93, the solubility [5] was > 0.1 mM and the solubility at 20 µM [6] was > 10 mM. For the same compound, the metabolised at 2 µM [7] was < 10%, the metabolised at 2 µM [8] was < 10% and the inhibition at 10 µM [9] was < 10%. For the same compound, the inhibition at 10 µM [10] was < 10%, the fraction unbound [11] was > 0.98 and the fraction unbound [12] was > 0.98. For the same compound, the Cmax [13] was 9540 nM, the clearance [14] was 12.3 mL/min/kg and the Vd [15] was 1.01 L/kg. It also gave a half-life [16] of 198 min, a Tmax [17] of 24 min and a half-life [18] of 72 min. For the same compound, the bioavailability [19] was 122%, the Cmax [20] was 8050 nM and the Tmax [21] was 19.8 min. It also gave an AUC(0-t) at 24 h [22] of 43.1 µM·h, a Cmax [23] of 31100 nM and a Tmax [24] of 30 min. The concentration at 0.5 h [25] was 10100 nM, the pKi [26] was 6.84 and the pKi [27] was 6.81. It also gave a concentration at 4 h [28] of 700 nM, a concentration at 4 h [29] of 3020 nM and a concentration at 0.5 h [30] of 48.8 nM. The concentration at 0.5 h [31] was 97.3 nM, the pIC50 [32] was 5.56 and the pEC50 [33] was < 4.60. The pEC50 [34] was < 4.60, the concentration at 0.5 h [35] was 235 nM and the concentration at 1 h [36] was 272 nM. The ED50 [37] was 1.2 mg/kg, the Activity [38] was “Toxic” and the Activity [39] was “Toxic”. It also gave a pEC50 [40] of 8.25.
